Experimental findings from ChEMBL document CHEMBL4513216, “Probing the Open Global Health Chemical Diversity Library for Multistage-Active Starting Points for Next-Generation Antimalarials” (ACS Infect Dis, 2020) are described below.

A short description of this data set: Toxicity liver stage against HepG2, at 10uM. The following applies: human, HepG2-A16-CD81EGFP cells; read-out: INHIBITION
Also noted: test concentration 10 uM, cell line HepG2-A16-CD81EGFP. Format: cell-based. The method in brief:
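Uninfected HepG2-A16-CD81EGFP cells, 3 × 10^3 per well, 1536-well, plated on prespotted compound at 10 μM final, parasite-free screening media added to match infected plates; puromycin 10 μM positive, DMSO 0.5% negative; run in parallel with 48 h PbLuc assay at 37 °C, 5% CO2; viability by CellTiter-Glo luminescence, normalized to controls.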
Take `O=C(NCC1CC1)C1=NOC2(CCN(Cc3ccc(Cl)c(F)c3)C2)C1` (stereo not drawn): the cytotoxicity at 10 µM worked out at 13.5%. As for `COC(=O)c1sccc1S(=O)(=O)N1CCC(Oc2ncccc2Cl)CC1`, the cytotoxicity at 10 µM is -16.8%. As to `CCn1cc(Cl)c(C(=O)NCCCN(C)C)n1`, the cytotoxicity at 10 µM stood at 9.46%. The figure for `Cc1cccc(-n2nnnc2C(C)(C)Nc2ccccc2C)c1` is 8%; for `O=C1CNc2ncnc(N3CCN(Cc4ccccc4F)CC3)c2N1` it is 9.87%; for `CCn1ccc(NC(=O)CCc2c(C)nn(C)c2C)n1` it is 4.01%.

Consider `Nc1cc(-c2c[nH]nc2C2CCCN2S(=O)(=O)c2ccccc2)ccn1` (stereo not drawn), for which the cytotoxicity at 10 µM was 6.34%. For the compound `CN1CCCC(Cc2cc(N(C)C)ncn2)C1` (stereo not drawn), the cytotoxicity at 10 µM came to 11.1%. Consider `Cc1nn(C)cc1-c1cc(C(=O)N2CCc3ncc(Cl)cc3C2)no1`, for which the cytotoxicity at 10 µM amounted to 1.18%.

With `Cc1cnc2cc(C3CCN(C(=O)c4ccncc4)CC3)[nH]c2n1`, the cytotoxicity at 10 µM is -22.1%.

`COCc1nc(C2CCN(Cc3ncc[nH]3)CC2)no1`: the cytotoxicity at 10 µM was -23.1%. For the compound `CN(C)C(=O)CN1CCCCC1c1nc(N)ncc1-c1ccc(Cl)cc1` (stereo not drawn), the cytotoxicity at 10 µM was -14.9%. The figure for `CCCNC(=O)c1cncc(CC2CCCN(C)C2)c1` (stereo not drawn) is -16%. With `O=C(NCCO)C1(Cc2cc(-c3ccc(F)cc3F)no2)CCOCC1`, the cytotoxicity at 10 µM was determined as 0.333%. `Cc1ccc(S(=O)(=O)N2C[C@H]3C[C@H](NC(=O)c4ccn(C)n4)[C@H]3C2)cc1`: the cytotoxicity at 10 µM was -1.11%. As to `CNc1cncc(C2CCCN2Cc2ccccc2OCC(=O)O)n1` (stereo not drawn), the cytotoxicity at 10 µM was -0.105%. Consider `O=C(Cc1cccc(F)c1F)NS(=O)(=O)c1ccc(Cl)cn1`, for which the cytotoxicity at 10 µM worked out at 0.545%. On to `CNc1nc(CS(=O)(=O)c2ccccc2)cs1`, for which the cytotoxicity at 10 µM amounted to 13%. The figure for `COc1cc(OC)cc(-c2noc(CN)n2)c1` is 20.6%. The figure for `Cc1ccc(CN(C)C(=O)CNC(C)(C)c2noc(C(C)(C)C)n2)o1` is 2.43%; for `Cc1ncccc1C(=O)Nc1cccc(Cn2ccccc2=O)c1` it is 3.06%. As to `COc1ccc(CCN2CCCC(n3cncn3)C2)cc1` (stereo not drawn), the cytotoxicity at 10 µM is -6.2%. Take `CSCC(C)N(C)C(=O)CN1CCN(c2ccccn2)CC1` (stereo not drawn): the cytotoxicity at 10 µM was -7.59%. As for `O=C(CN1CCCNC1=O)N(Cc1ccccc1)CC(F)F`, the cytotoxicity at 10 µM amounted to 5.9%. The result for `Cc1ccc(C(=O)NCc2ccnc(N3CCN(C)CC3)c2)cn1` reads -2.07%; that for `CN(C)C(=O)C1SCCc2ccccc21` (stereo not drawn), 1.81%; that for `O=C(Cn1cc(C2CC2)nn1)N(Cc1ccco1)CC1CCCO1` (stereo not drawn), 0.0636%.

`O=S(=O)(Cc1ccon1)N1CCN(c2ccncc2Cl)CC1`: the cytotoxicity at 10 µM was -4.96%.

On to `COc1ccc(OCCNC(=O)c2ccc3c(=O)[nH][nH]c(=O)c3c2)cc1`, for which the cytotoxicity at 10 µM is -4.83%. For `CS(=O)(=O)NCC1CCCCN1Cc1cccc(C#N)c1` (stereo not drawn), the cytotoxicity at 10 µM worked out at 0.528%.

Regarding `Cc1cnn(CCNCc2cc(C)no2)c1`, the cytotoxicity at 10 µM was 8.77%. As for `CC1CN(S(=O)(=O)c2cc(S(C)(=O)=O)ccc2Br)c2cccnc2O1` (stereo not drawn), the cytotoxicity at 10 µM was -0.346%. With `CC(CC(=O)Nc1ncn(CC(=O)NCc2ccccc2)n1)C1CC1` (stereo not drawn), the cytotoxicity at 10 µM stood at 7.12%. With `Cc1cccc(NC(=O)CN(C)C(=O)c2scnc2C)n1`, the cytotoxicity at 10 µM was -3.79%.

With `Cc1cc(F)ccc1NC(=O)NCC(C)N1CCOCC1` (stereo not drawn), the cytotoxicity at 10 µM was -4.1%. Turning to `CCN(CCC(F)(F)F)S(=O)(=O)c1cccc(F)c1C#N`, the cytotoxicity at 10 µM was -3.77%. Consider `CC(C)(C)c1ncc(CNc2ccn(CCc3ccncc3)n2)s1`, for which the cytotoxicity at 10 µM amounted to 26.1%.

In the case of `Cc1nnc(C(NS(=O)(=O)c2cc(C)c(F)cc2F)C(C)C)[nH]1` (stereo not drawn), the cytotoxicity at 10 µM is -6.04%. In the case of `Cc1nc(NC(=O)NCc2nc3cccc(C)c3n2C)oc1C`, the cytotoxicity at 10 µM was -6.71%. Take `CN(Cc1ccccc1)CC(C)(C)NC(=O)c1ccon1`: the cytotoxicity at 10 µM was determined as 13%. Turning to `CCN1CCN(c2ccc(C(=O)NCCn3ccnc3)cc2F)CC1`, the cytotoxicity at 10 µM worked out at 10.8%. As to `CCCC1(CNCc2ncc[nH]2)CCC1`, the cytotoxicity at 10 µM was found to be 2.24%.

Take `CCOCCN1CCN(Cc2nc(C3CC3)no2)CC1CC` (stereo not drawn): the cytotoxicity at 10 µM is -5.75%. For `CNC(=O)[C@@]12CCO[C@@H]1CCN(S(=O)(=O)c1cccc(C)c1)C2`, the cytotoxicity at 10 µM is -1.8%.

As for `COc1ccccc1N1CCC(N2CCOCC(CO)C2)CC1` (stereo not drawn), the cytotoxicity at 10 µM was -6.85%. Regarding `CCC[C@H]1CN(C2CCOCC2)C[C@@H]1NC(=O)CCc1cnccn1`, the cytotoxicity at 10 µM is 3.12%. As to `CCCN(CCC)C(=O)c1cc(CN2CCC(O)CC2)on1`, the cytotoxicity at 10 µM was 1.29%.

Turning to `CC(=O)NCCNc1nc(-c2ccccn2)nc2c1c(C)nn2C`, the cytotoxicity at 10 µM is 2.72%.

For `CCN(Cc1ccccn1)Cc1cc(Cl)ccc1OC`, the cytotoxicity at 10 µM worked out at 1.45%.

Take `CCn1c(C2CCN(C(=O)COCC(F)(F)C(F)F)CC2)n[nH]c1=O`: the cytotoxicity at 10 µM was -55%. Turning to `CC(C)[C@]1(O)CN(C(=O)C2(Cn3cccn3)CC2)C[C@H]1C`, the cytotoxicity at 10 µM was found to be 1.79%.

Turning to `Cc1nn(C)c2nc(N(C)CCN(C)C)sc12`, the cytotoxicity at 10 µM turned out to be 9.38%. The result for `Cc1nc(O)cc(C2CCCN(C(=O)COCc3ccccc3)C2)n1` (stereo not drawn) reads -11%; that for `O=C(Cc1ccccn1)N1CCC2(CC1)[C@H](O)C[C@@H]2O`, -2.34%; that for `Cn1cc(CN2CCCC(CCc3ccc(F)c(F)c3)C2)cn1` (stereo not drawn), -6.6%. As to `Nc1nc2c(c(NCc3cnc4c(c3)CCC4)n1)CCNC2`, the cytotoxicity at 10 µM is 1.98%.

In the case of `Cc1nccnc1N1Cc2cnn(Cc3ccc(F)cc3)c2C1`, the cytotoxicity at 10 µM turned out to be 2.45%. Consider `CCNc1ccnc(NCC2(N(C)C)CCOCC2)n1`, for which the cytotoxicity at 10 µM was -0.686%.

Take `CCc1nnc(CN(CC)C(=O)C2CC(=O)N(CC)C2)o1` (stereo not drawn): the cytotoxicity at 10 µM is 1.97%.

For the compound `Cc1ccc(-c2nnc(CCC(=O)NCc3cn(C)nc3C)o2)s1`, the cytotoxicity at 10 µM is -1.31%. In the case of `CCOCCC(=O)N(C)Cc1noc(C(C)C)n1`, the cytotoxicity at 10 µM amounted to 6.13%.

Turning to `Cc1cnccc1CN1CC[C@@](C)(O)[C@H](Oc2ccccc2)C1`, the cytotoxicity at 10 µM is -1.78%.

Regarding `CNS(=O)(=O)Cc1ccc(CNC(=O)c2ccccn2)cc1`, the cytotoxicity at 10 µM is -0.945%. `Cc1oc(C(=O)O)cc1S(=O)(=O)Nc1cc(Br)ccc1Cl`: the cytotoxicity at 10 µM was 0.386%. Consider `Cc1noc(Cl)c1CCC(=O)N1CCN(CC(C)(C)O)CC1`, for which the cytotoxicity at 10 µM is 1.61%. The figure for `Cc1nc(C)c(C(=O)NCCNc2ncccn2)s1` is -3.65%; for `O=C(c1csc(-c2ccccn2)n1)N1CCCC1Cn1cccn1` (stereo not drawn) it is -3.69%; for `c1ccc(-c2nc(CNC3CCc4ncnn4C3)cs2)cc1` (stereo not drawn) it is -6.19%. The figure for `CC(C)c1nnc2n1CCN(Cc1ncc(-c3ccccc3)o1)C2` is -12.8%; for `Cc1nc(CN(C)C2CCN(CCc3cccs3)C2)no1` (stereo not drawn) it is 6.03%; for `CCn1ccnc1CN1CCCN(C(=O)Cc2ccc(C)s2)CC1` it is -19%. On to `CN(CCCOc1ccc(F)cc1)Cc1nc2c(cnn2C)c(=O)[nH]1`, for which the cytotoxicity at 10 µM is -4.62%. For the compound `COCCCN(C)Cc1nc2c(cnn2C)c(=O)[nH]1`, the cytotoxicity at 10 µM is -4.2%.

In the case of `Cc1nc(CNC(=O)NCC(O)c2ccc(F)c(F)c2)cs1` (stereo not drawn), the cytotoxicity at 10 µM is -3.88%. In the case of `N#Cc1ccc(N2CCCN(C(=O)CC3CCCO3)CC2)cc1` (stereo not drawn), the cytotoxicity at 10 µM is -4.69%. Regarding `Cc1c[nH]cc1C(=O)N1CCN(CCc2cccs2)CC1`, the cytotoxicity at 10 µM was -6.8%.

As to `Cc1cc(C)c(CNC(=O)NCC2CCCO2)c(=O)[nH]1` (stereo not drawn), the cytotoxicity at 10 µM is -3.76%.

Turning to `Cc1ccc(C)c(OC2CCN(C(=O)c3ccc(O)nc3)CC2)c1`, the cytotoxicity at 10 µM was 3.23%. `CN1CCN(C2CCN(CC(=O)NCC(F)(F)F)CC2)C1=O`: the cytotoxicity at 10 µM is -9.78%.

Regarding `CN(C)CC1CN(c2cnc3ccccc3n2)CCO1` (stereo not drawn), the cytotoxicity at 10 µM is -9.93%. In the case of `CN(Cc1ccc(F)cc1)C(=O)NCc1nnc2n1CCCCC2`, the cytotoxicity at 10 µM is -10.1%. Take `Cc1ccc(C(N)c2cccc(S(C)(=O)=O)c2)cc1` (stereo not drawn): the cytotoxicity at 10 µM stood at 3.18%. The result for `CCN(Cc1nc2c(cnn2C)c(=O)[nH]1)c1ccc(OC)c(OC)c1` reads 2.31%. The figure for `CC(O)CN1CCC(CNCc2cccc(OC(C)C)c2)CC1` (stereo not drawn) is -8.16%; for `CC(C)NC(=O)Nc1ccc(CNCc2cccc(OC(F)F)c2)cc1` it is -7.96%.

`Cc1cnn(CC2CCCN2CC(=O)Nc2cc(C)nn2C)c1` (stereo not drawn): the cytotoxicity at 10 µM is -20.1%.

With `Cc1nn(C)c(N2CCOCC2)c1CNCc1ccnc(N(C)C)c1`, the cytotoxicity at 10 µM amounted to 1.97%. In the case of `CC(CN1CCOCC1)OC(=O)c1ccccc1I` (stereo not drawn), the cytotoxicity at 10 µM is -6.37%. The result for `O=C(NC[C@]12COC[C@H]1CN(C1CCOCC1)C2)c1ccco1` reads -3.99%; that for `CS(=O)(=O)NCc1cnc2n1CCN(Cc1ccco1)CC2`, -4.31%. The result for `CN(C)C(=O)CC1CC2(CCN(c3ncccn3)CC2)c2ccccc21` (stereo not drawn) reads -16.7%. For the compound `Cn1ccnc1CN1CCN2C[C@H](Oc3cccc(F)c3)C[C@H]2C1`, the cytotoxicity at 10 µM came to 13.6%.

For `c1ccc(N2CCC3(COCCN(c4ncccn4)C3)C2)nc1` (stereo not drawn), the cytotoxicity at 10 µM came out at 2.78%.

As for `Cc1ccc2c(c1)CCC21CCN(C(=O)CN(C)C)CC1`, the cytotoxicity at 10 µM was -6.25%. As to `c1cncc(OCc2noc3c2CN(Cc2ccco2)CC3)c1`, the cytotoxicity at 10 µM is 1.71%. In the case of `N#Cc1ccc(NC(=O)C2CSCN2)cc1` (stereo not drawn), the cytotoxicity at 10 µM is 2.62%. In the case of `CCc1c(C)[nH]c2cc(C3CCN(Cc4ccncc4C)C3)nn2c1=O` (stereo not drawn), the cytotoxicity at 10 µM was -14.1%. On to `CC(C)=CCN1C[C@@H]2CC[C@H]1CN(Cc1cc(=O)[nH]c(=O)[nH]1)C2`, for which the cytotoxicity at 10 µM was -17.3%.
